Only a selection was taken, and hits are over-represented in it overall.
Hsp70 act – switches on Hsp70 transcription. HeLa Hsp70 promoter luciferase reporter, luminescence; scaled: vehicle 0, proteasome-inhibitor control 100%. activation, % at 10 µM. 0.04% of 200,000 active;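 active = activation above the mean across all tested compounds plus 3 SD, cutoff set per campaign, cut at about 5.5% in these data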;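 note: 100% = MG132 at 30 µM as the positive control and 0% = DMSO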
HSF-1 act – increases HSF-1 driven luciferase reporter signal | NIH3T3-HGL HSF-1 luciferase reporter, MG132, 8 h; 100% = twice DMSO control signal | 1.7% of 300,000 active | activation, % at 9 µM;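 active = mean replicate activation of at least 50% with a set share of replicates each reaching 50%; inconclusive = only one of those two conditions met; inactive = mean below 50% and too few replicates reaching it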;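 note: 0% = median of the neutral control wells and 100% = twice that signal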
L major viab – Leishmania major promastigote growth inhibition; Leishmania major promastigotes, resazurin fluorescence viability; inhibition, % at 10 µM; 9% of 200,000 active; in the data active = inhibition above about 50%;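 note: promastigotes grown with compound for 44 hours at 28 °C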
T cruzi repl – T. cruzi replication inhibition | T. cruzi beta-gal in NIH3T3, luminescence, 90 h | inhibition, % (no concentration beside the values) | 1.4% of 300,000 active;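 active = mean inhibition across valid replicates above about 55%, limit read from the data; inconclusive = mean below that limit but half or more replicates reach it; inactive = mean below it, under half of replicates reach it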;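 note: signal also drops with host cell toxicity which is not excluded here; 0% = plate median of DMSO wells and 100% = zero luminescence signal; higher percent means less beta-gal luminescence so fewer parasites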
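System: mouse NIH/3T3 fibroblasts infected with β-gal-expressing T. cruzi Tulahuen C4 / Input: NIH/3T3 cells, 5,000 per well / Buffer or medium: Low-serum DMEM with 2% FBS / Probe or stimulus: 5000 reporter trypomastigotes per well / Schedule: ≥90 h infection period, 3 h prior cell attachment / Measured by: GalScreen luminescence, 60 min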
HSF1 inh – HSF1 inhibition | AID 2098 | 0.77% of 300,000 active | activity change, negative = inhibition, % at 7.5 µM (by protocol) | NIH3T3-HGL HSE-luciferase, MG132-induced, luminescence 8 h; hits give low values;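 active = more than half of replicate wells show activity change below -50%, luminescence cut by over half; inconclusive = some wells, but at most half, below -50%; inactive = no replicate well below -50%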;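 note: luciferase reports HSF-1 transcriptional activity via heat shock element; 0% = median of DMSO wells and -100% = zero luminescence signal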
An asterisk follows results filed as active; ? = inconclusive; · = no result given.

SMILES | Hsp70 act | HSF-1 act | L major viab | T cruzi repl | HSF1 inh
CCOc1ccc(S(=O)(=O)Nc2ccccc2C(=O)Nc2ccccc2N2CCOCC2)cc1 | -0.2 | 6.0 | 19.3 | 15.4 | 3.5
Cc1cc(NC(=O)C23CC4CC(C2)CC(n2cnc([N+](=O)[O-])n2)(C4)C3)no1 | -0.2 | 2.0 | 50.7* | 54.6* | 8.1
COCCn1nnnc1C(c1cc2cc(C)ccc2[nH]c1=O)N1CCCCCC1 (stereo not given) | -0.1 | -8.2 | -6.6 | -8.7 | 3.8
Clc1cccc(OCCN2CCNCC2)c1 | -0.2 | 22.2 | 100.2* | 57.8* | 19.5
N#C/C(C(=O)Nc1ccc(Cl)cc1)=C(/S)Nc1ccccc1 | · | 6.4 | · | 79.0* | -0.6
Cc1ccccc1Cn1c(O)c(N=NC(=S)Nc2ccccc2F)c2ccccc21 | -0.3 | -5.5 | 76.1* | 36.4 | -13.9
Clc1ccc(/C=N/Nc2nnc(Cl)c3ccccc23)cc1 | -0.5 | 120.8* | 5.8 | -9.0 | 85.0
CCC(=O)Nc1cc2c3c(c1)CCN3C(=O)CC2 | · | -5.5 | · | 12.1 | 3.3
Cc1cccc(NC(=O)Cn2nc(-c3ccco3)ccc2=O)c1C | · | -21.0 | · | -4.7 | -7.9
O=C(COc1ccc(Cl)cc1)NCCSCc1cccc(Cl)c1 | -0.4 | -3.2 | -4.1 | 0.1 | 8.6
COc1ccc(OCCN2CCN(C3CC(=O)N(CCC(C)C)C3=O)CC2)cc1 (stereo not given) | 0.5 | -4.8 | 91.9* | 33.4 | 2.8
COC(=O)c1ccccc1Sc1snnc1C | 0.2 | -5.4 | -3.5 | 4.4 | 2.4
O=C(COc1ccccc1C(=O)NCC1CCCO1)Nc1ccc(Br)cc1 (stereo not given) | -0.1 | 11.2 | 4.4 | 12.2 | -0.3
Cc1cccc(NC(=O)CSc2nnc(-c3ccco3)c(-c3ccco3)n2)c1 | -0.3 | · | 68.3* | · | ·
Cc1nc2c(-c3ccc(F)cc3)cnn2c2c1CCC2 | -0.4 | 51.8* | 1.3 | -24.7 | 26.0
O=C1C(Cl)=C(N2CCN(Cc3ccccc3)CC2)C(=O)N1Cc1ccccc1 | -0.5 | -14.0 | 92.1* | 33.2 | 4.7
CC1=CN2C(=N)/C(=C/c3ccc([N+](=O)[O-])o3)C(=O)N=C2S1 | -0.3 | 75.4* | 8.7 | 22.9 | 52.9
CCOc1ccc2c(c1)OC1(CCC(C)C1)CC2=O (stereo not given) | · | 6.6 | · | 6.3 | 7.6
CN(C)CCN(Cc1cccs1)S(=O)(=O)c1csc(C(N)=O)c1 | · | 8.7 | · | -2.8 | 0.6
CCC(=O)Oc1ccc(C(=O)Nc2ccc3c(c2)OCO3)cc1 | 0.2 | 9.2 | -1.8 | -18.0 | 5.2
COc1ccccc1NC(=S)N(CCN1CCOCC1)Cc1ccccc1F | 0.0 | -12.6 | 5.6 | 0.6 | -5.1
CC(=O)n1cc(C(C[N+](=O)[O-])SCCN)c2ccccc21 (stereo not given) | -0.3 | 58.9* | 21.8 | -12.9 | 14.2
O=C(CCc1nnc2ccc(N3CCCC3)nn12)Nc1cc(F)ccc1F | · | 8.2 | · | 1.2 | 0.0
Fc1ccccc1/C=N/Nc1nc(-c2ccccn2)nc2ccccc12 | · | 5.0 | · | 55.4* | 0.3
O=C(/C=C/c1ccc([N+](=O)[O-])cc1)N1CCN(Cc2ccccc2)CC1 | · | -2.2 | · | 34.5 | -3.0
SMILES | Hsp70 act | HSF-1 act | L major viab | T cruzi repl | HSF1 inh
COc1ccc2c(c1)-c1nc(/N=C/c3c(O)ccc4ccccc34)sc1CC2 | -0.1 | 63.4* | 80.7* | -2.2 | 39.2
Clc1cccc(Cl)c1COn1nnc2ccccc21 | 0.1 | ? | -1.9 | 0.3 | 29.2
O=C(CSc1ccccn1)c1ccc(F)cc1 | -0.2 | 13.2 | -9.2 | -11.5 | 12.1
CCOC(=O)CNS(=O)(=O)c1cc(-c2nn(C)c(=O)c3ccccc23)ccc1C | -0.3 | -13.7 | 11.6 | 6.8 | -3.4
CCN1CCN(c2cc(C)c3cc(NC(=O)c4cccnc4Cl)ccc3n2)CC1 | -0.1 | 2.7 | 99.4* | 15.7 | -3.5
O=C(Nc1ccc(Oc2cccnc2)cc1)c1ccccc1Cl | -0.2 | · | 2.5 | -23.1 | ·
CN1CCN(c2ncnc3c2cnn3-c2ccc(Cl)cc2)CC1 | -0.3 | -50.3 | 88.2* | 25.1 | ?
Cc1cc(C)c2nc(SCC(=O)NCC3CCCO3)c(C#N)cc2c1 (stereo not given) | 0.0 | -4.0 | 5.5 | -14.6 | 0.6
COc1cc(OC)c(C(=O)CCC(=O)O)cc1OC | -0.2 | -10.0 | 71.1* | -1.7 | -0.8
COc1ccc(Cl)cc1C(=O)NNC1CC(=O)N(Cc2ccc(Cl)cc2)C1=O (stereo not given) | -0.5 | 23.8 | -4.4 | 6.4 | 2.8
COc1ccc(/C=N/NC(=O)c2ccc(CN3c4cccc5cccc(c45)S3(=O)=O)cc2)cc1 | -0.4 | 0.7 | 82.2* | -16.4 | -3.8
C#C[C@]1(O)CC[C@H]2[C@@H]3[C@H](C)CC4=C(CCC(=O)C4)[C@H]3CC[C@@]21C | · | -1.9 | · | 5.4 | -4.6
CCOC(=O)C1(Cc2cccc(OC)c2)CCN(Cc2cccc(O)c2)CC1 | -0.1 | -9.7 | 22.0 | 8.3 | -14.3
Cc1ccccc1C(=O)N1CCC(C(=O)N2CCN(S(=O)(=O)c3ccccc3F)CC2)CC1 | -0.5 | -10.5 | 6.4 | -11.8 | -9.6
COc1ccccc1CNC(=O)CSc1ccc(-c2ccncc2)nn1 | -0.2 | -2.7 | 94.1* | -2.8 | -8.3
CCOc1ccccc1N(CC(=O)N1CCOCC1)S(=O)(=O)c1ccc(SC)cc1 | 0.1 | 5.0 | -8.6 | -2.2 | 0.8
O=C(CN1CC[n+]2c(-c3ccccc3)csc21)c1ccc(Br)cc1 | · | -9.8 | · | 30.2 | -9.2
Cc1ccc(/C=C2/SC(=S)N(CCC(=O)N3CCN(C)CC3)C2=O)cc1 | -0.3 | 4.4 | 97.0* | 14.3 | 1.8
Clc1ccc(COn2c(-c3ccc(Cl)cc3)nc3ccccc32)cc1 | -0.3 | 60.5* | 17.5 | 45.9 | 35.1
COc1ccc(-c2cnc3c(-c4ccc(F)cc4)cnn3c2N)cc1 | · | 32.6 | · | -21.1 | 11.8
O=C(CCn1cccn1)Nc1ccc(-c2ccno2)cc1 | · | 24.0 | · | -26.6 | 6.7
O=C(Nc1ccc(Br)cc1)c1cc([N+](=O)[O-])cc([N+](=O)[O-])c1 | · | -4.5 | · | 71.4* | 0.2
O=C(CCN1C(=O)c2ccccc2C1=O)Oc1ccc2ccccc2c1 | -0.1 | -14.2 | -4.6 | -5.5 | -1.6
Cc1ccc(C(=O)C2(C)C3c4cc(Br)ccc4OC(=O)C32C(=O)c2ccco2)cc1 (stereo not given) | -0.1 | -4.8 | -3.1 | 0.7 | -6.3
CCOc1ccc(-c2nc(S(=O)(=O)c3ccccc3)c(NCc3cccnc3)o2)cc1 | -0.3 | -2.0 | 83.4* | -8.0 | -3.7
CC(C)(C)C(=O)Nc1nc(-c2ccccc2)ns1 | -0.1 | 43.7 | 28.0 | 2.9 | 3.9
Fc1ccc(Nc2nc(Oc3ccccc3F)nc(N3CCCC3)n2)cc1 | 0.8 | 5.0 | 43.5 | 33.9 | 2.0
COc1ccc2nc(/N=C(\N)NC(=O)C(C)(C)C)nc(C)c2c1 | 0.3 | 34.8 | 50.8* | 24.2 | 7.3

Screening data as filed in PubChem.
